Results: ChEMBL document CHEMBL1130195, “6-Chloro-5-methyl-1-[[2-[(2-methyl-3-pyridyl)oxy]-5-pyridyl]carbamoyl]- indoline (SB-242084): the first selective and brain penetrant 5-HT2C receptor antagonist” (J Med Chem, 1997)

Assays:
[1] = target: 5-hydroxytryptamine receptor 2A (Homo sapiens, UniProt P28223); assay: Displacement of [3H]ketanserin from 5-hydroxytryptamine 2A receptor expressed in HEK 293 cells; assay type: cell-based, HEK293
Summary of the method: (§1)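 Human cloned receptors expressed in HEK 293 cells. Radioligands: [3H]5-HT for 5-HT2B, [3H]ketanserin for 5-HT2A, [3H]mesulergine for 5-HT2C. Each value is the mean of at least two determinations, each within 0.2 log unit of the mean.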

[2] = target: T1, 5-hydroxytryptamine receptor 2C (Homo sapiens, UniProt P28335); assay: Displacement of [3H]mesulergine from 5-hydroxytryptamine 2C receptor expressed in HEK 293 cells; assay type: cell-based, HEK293; summary of the method: as §1
T1 sequence (P28335 whole entry): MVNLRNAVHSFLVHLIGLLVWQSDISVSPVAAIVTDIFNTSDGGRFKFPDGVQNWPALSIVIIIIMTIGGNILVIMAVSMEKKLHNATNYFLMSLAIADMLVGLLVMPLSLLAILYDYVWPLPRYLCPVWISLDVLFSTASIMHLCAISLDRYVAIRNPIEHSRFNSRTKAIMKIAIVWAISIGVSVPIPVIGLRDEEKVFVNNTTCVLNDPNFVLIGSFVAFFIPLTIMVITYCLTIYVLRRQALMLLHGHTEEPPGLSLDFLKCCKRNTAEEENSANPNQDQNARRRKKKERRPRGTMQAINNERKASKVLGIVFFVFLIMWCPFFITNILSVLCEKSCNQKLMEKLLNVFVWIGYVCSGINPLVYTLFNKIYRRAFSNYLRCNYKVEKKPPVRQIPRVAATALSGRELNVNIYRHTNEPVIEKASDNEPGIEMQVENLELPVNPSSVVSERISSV

Rattus norvegicus = assay: Mean dose required to reverse m-chlorophenyl-piperazine (mCPP) induced hypolocomotion (7 mg/kg ip administered 30 min pretest); assay type: functional; conditions: 0.5 h, read-out: ID50 (the source's name)
Summary of the method: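 Test compound given orally. Hypolocomotion was induced by mCPP, 7 mg/kg ip, 30 min pretest. The ID50 is the dose reversing hypolocomotion by 50%, reported as mean with confidence limits.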

[3] = target: Serotonin 2 receptors; 5-HT2a & 5-HT2c (Homo sapiens) (UniProt P28223+P28335); assay: Selectivity for 5-HT2C over 5-HT2A receptor; assay type: protein assay
[4] = target: 5-hydroxytryptamine receptor 2B (Homo sapiens, UniProt P41595); assay: Displacement of [3H]5-HT from 5-hydroxytryptamine 2B receptor expressed in HEK 293 cells; assay type: cell-based, HEK293; summary of the method: as §1
Cytochrome P450 2C9 = Cytochrome P450 2C9 (Homo sapiens, UniProt P11712); assay: Inhibition of heterologously expressed human Cytochrome P450 2C9 at 100 uM; assay type: ADME
Cytochrome P450 1A2 = target: T2, Cytochrome P450 1A2 (Homo sapiens, UniProt P05177); assay: Inhibition of heterologously expressed human Cytochrome P450 1A2 at 500 uM; assay type: ADME
T2 sequence (P05177 whole entry): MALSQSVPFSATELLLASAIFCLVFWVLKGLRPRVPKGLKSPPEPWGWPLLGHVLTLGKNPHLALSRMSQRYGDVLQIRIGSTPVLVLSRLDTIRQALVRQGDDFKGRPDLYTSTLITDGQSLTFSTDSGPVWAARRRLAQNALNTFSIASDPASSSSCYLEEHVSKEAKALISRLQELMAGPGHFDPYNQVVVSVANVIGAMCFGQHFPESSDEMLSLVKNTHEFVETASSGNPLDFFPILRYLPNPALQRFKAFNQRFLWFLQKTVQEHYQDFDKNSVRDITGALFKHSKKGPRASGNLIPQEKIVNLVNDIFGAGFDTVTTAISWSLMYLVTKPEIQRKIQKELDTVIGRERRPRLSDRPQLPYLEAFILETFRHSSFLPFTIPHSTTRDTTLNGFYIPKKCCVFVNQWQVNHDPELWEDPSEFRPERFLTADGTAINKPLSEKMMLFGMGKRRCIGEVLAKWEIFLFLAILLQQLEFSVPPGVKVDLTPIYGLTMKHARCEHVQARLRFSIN

Cytochrome P450 2D6 = Cytochrome P450 2D6 (Homo sapiens, UniProt P10635); assay: Inhibition of heterologously expressed human Cytochrome P450 2D6 at 10 uM; assay type: ADME
Cytochrome P450 3A4 [5] = target: T3, Cytochrome P450 3A4 (Homo sapiens, UniProt P08684); assay: Inhibition of heterologously expressed human Cytochrome P450 3A at 1 uM; assay type: ADME
[6] = target: Cytochrome P450 2C19 (Homo sapiens) (UniProt P33261); assay: Inhibition of heterologously expressed human Cytochrome P450 2C19 at 100 uM
Cytochrome P450 3A4 [7] = target: T3, Cytochrome P450 3A4; assay: Inhibition of heterologously expressed human Cytochrome P450 3A at 1 uM
[8] = target: Cytochrome P450 2C19 (Homo sapiens) (UniProt P33261); assay: Inhibition of heterologously expressed human Cytochrome P450 2C19 at 100 uM; remark: listed apart in the source

Cytochrome P450 2D6, sequence (P10635 whole entry): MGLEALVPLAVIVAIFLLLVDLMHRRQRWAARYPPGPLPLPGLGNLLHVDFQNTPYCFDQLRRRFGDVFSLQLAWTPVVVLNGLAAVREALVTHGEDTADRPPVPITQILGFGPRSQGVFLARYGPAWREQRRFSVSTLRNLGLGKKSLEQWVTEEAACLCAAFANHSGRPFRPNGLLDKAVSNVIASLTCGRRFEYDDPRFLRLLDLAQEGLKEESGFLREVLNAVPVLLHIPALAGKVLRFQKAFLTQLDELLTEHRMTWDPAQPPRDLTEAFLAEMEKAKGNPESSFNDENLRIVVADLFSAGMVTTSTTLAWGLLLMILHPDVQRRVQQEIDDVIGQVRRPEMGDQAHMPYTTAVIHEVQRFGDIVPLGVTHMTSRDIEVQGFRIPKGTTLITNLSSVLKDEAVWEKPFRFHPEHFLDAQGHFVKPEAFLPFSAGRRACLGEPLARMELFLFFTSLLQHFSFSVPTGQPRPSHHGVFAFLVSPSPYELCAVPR
5-hydroxytryptamine receptor 2A, sequence (P28223 whole entry): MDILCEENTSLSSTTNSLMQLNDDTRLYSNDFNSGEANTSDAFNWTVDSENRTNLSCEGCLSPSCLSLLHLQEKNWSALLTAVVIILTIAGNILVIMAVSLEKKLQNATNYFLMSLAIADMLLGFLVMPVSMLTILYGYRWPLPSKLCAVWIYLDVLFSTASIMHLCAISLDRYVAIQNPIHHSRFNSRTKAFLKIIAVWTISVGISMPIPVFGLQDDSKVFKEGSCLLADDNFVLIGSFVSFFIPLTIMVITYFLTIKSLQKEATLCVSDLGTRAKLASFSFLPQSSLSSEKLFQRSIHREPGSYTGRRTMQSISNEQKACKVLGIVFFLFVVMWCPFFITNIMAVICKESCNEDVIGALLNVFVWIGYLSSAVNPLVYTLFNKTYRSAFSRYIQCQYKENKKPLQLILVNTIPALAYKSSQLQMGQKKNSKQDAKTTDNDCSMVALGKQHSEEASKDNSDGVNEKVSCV
Serotonin 2 receptors; 5-HT2a & 5-HT2c (Homo sapiens), sequence (P28223 whole entry, looked up, one chain of several): as the sequence (P28223 whole entry) above
5-hydroxytryptamine receptor 2B, sequence (P41595 whole entry): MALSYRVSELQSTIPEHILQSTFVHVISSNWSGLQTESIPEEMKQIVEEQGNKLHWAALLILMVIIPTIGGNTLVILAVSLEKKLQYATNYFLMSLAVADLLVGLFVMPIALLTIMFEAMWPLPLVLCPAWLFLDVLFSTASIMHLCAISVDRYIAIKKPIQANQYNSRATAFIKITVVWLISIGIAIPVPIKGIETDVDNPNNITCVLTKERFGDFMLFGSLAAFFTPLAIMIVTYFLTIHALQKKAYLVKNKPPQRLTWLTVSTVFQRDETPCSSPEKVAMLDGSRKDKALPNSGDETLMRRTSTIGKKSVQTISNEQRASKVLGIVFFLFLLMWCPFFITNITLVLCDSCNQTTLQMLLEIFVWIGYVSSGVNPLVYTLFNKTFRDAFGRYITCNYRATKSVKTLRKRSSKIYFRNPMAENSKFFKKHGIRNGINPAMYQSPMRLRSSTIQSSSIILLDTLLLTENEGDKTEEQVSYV
Cytochrome P450 2C9, sequence (P11712 whole entry): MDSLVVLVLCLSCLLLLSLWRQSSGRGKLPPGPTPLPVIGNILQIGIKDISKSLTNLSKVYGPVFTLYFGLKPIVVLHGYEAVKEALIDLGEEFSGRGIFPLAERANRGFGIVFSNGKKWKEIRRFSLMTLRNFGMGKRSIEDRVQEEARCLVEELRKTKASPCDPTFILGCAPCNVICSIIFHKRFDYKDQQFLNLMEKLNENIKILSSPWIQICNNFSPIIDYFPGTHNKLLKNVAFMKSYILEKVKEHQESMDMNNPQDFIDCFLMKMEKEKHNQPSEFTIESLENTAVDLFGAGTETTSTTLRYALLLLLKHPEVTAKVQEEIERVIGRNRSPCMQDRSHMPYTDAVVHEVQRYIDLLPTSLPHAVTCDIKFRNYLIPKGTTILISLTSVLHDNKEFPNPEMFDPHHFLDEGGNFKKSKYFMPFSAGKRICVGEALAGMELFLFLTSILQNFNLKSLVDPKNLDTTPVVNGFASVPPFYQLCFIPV
T3 sequence (P08684 whole entry): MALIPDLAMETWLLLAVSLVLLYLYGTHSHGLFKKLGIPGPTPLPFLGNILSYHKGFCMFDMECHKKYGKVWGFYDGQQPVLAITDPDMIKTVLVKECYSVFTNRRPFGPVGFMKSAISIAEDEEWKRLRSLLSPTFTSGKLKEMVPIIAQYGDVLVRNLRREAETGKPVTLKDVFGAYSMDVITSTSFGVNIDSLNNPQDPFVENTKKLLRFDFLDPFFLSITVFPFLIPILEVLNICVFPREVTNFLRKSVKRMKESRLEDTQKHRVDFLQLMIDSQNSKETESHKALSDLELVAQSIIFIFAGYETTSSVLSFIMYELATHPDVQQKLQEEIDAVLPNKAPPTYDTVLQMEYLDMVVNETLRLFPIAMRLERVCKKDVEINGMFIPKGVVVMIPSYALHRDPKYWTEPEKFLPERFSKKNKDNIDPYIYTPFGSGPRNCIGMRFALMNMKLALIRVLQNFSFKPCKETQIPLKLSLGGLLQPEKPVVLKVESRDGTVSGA
Cytochrome P450 2C19 (Homo sapiens), sequence (P33261 whole entry, looked up): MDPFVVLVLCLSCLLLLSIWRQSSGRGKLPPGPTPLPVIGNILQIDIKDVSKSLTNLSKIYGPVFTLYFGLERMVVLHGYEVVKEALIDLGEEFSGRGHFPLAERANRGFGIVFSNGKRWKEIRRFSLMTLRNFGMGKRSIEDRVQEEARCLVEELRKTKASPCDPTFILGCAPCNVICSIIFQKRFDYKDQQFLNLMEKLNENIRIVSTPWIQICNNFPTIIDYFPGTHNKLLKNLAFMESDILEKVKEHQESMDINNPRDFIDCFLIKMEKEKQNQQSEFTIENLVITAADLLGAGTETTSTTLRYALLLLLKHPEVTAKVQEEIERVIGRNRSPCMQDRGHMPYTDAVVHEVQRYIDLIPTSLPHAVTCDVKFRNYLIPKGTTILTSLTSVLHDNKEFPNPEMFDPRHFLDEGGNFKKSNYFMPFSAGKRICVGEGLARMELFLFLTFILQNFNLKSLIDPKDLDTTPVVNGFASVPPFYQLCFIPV

Cc1cc2c(cc1Cl)N(C(=O)Nc1cccnc1)CC2
Ki [1]: 158 nM
Ki [2]: 6.31 nM
ED50 (Rattus norvegicus): 0.6 mg/kg
Selectivity ratio [3]: 30

CSc1cc2c(cc1Cl)N(C(=O)Nc1cccnc1)CC2
Ki [1]: 2510 nM
Ki [2]: 6.31 nM
ED50 (Rattus norvegicus): 10 mg/kg
Selectivity ratio [3]: 420

Cc1cc2c(cc1Cl)N(C(=O)Nc1ccc(Oc3cccnc3C)nc1)CC2 [SB-242084]
Ki [1]: 158 nM
Ki [2]: 1 nM
Ki [4]: 100 nM
IC50 (Cytochrome P450 2C9): > 100000 nM
IC50 (Cytochrome P450 1A2): > 100000 nM
IC50 (Cytochrome P450 2D6): > 100000 nM
IC50 (Cytochrome P450 3A4 [5]): > 100000 nM
ED50 (Rattus norvegicus): 2 mg/kg
Selectivity ratio [3]: 160
IC50 [6]: > 100000 nM

CSc1cc2c(cc1C(F)(F)F)N(C(=O)Nc1cccnc1)CC2
Ki [1]: 398 nM
Ki [2]: 2.51 nM
Ki [4]: 12.6 nM
IC50 (Cytochrome P450 2C9): > 100000 nM
IC50 (Cytochrome P450 1A2): 13 nM
IC50 (Cytochrome P450 2D6): 110 nM
ED50 (Rattus norvegicus): 1.5 mg/kg
IC50 (Cytochrome P450 3A4 [7]): > 100000 nM

Cn1ccc2cc3c(cc21)CCN3C(=O)Nc1cccnc1
Ki [1]: 2000 nM
Ki [4]: 25.1 nM
IC50 (Cytochrome P450 2C9): > 100000 nM
IC50 (Cytochrome P450 1A2): 50 nM
IC50 (Cytochrome P450 2D6): 30000 nM
ED50 (Rattus norvegicus): 5.5 mg/kg
IC50 [8]: > 100000 nM
